Reference: PubChem BioAssay
Records with an inconclusive call do not appear.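 How the source made its calls, unless noted: active means RAM network inhibition above 8.4% in each of two replicates, 3 SD over the compound average; inconclusive means above 8.4% inhibition in only one replicate; inactive means 8.4% inhibition or less in each replicate.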

Assays:
[1] = S. cerevisiae growth inhibition in permissive medium (OD615), pilot counter-assay for S. cerevisiae lifespan shortening project, permissive growth control (AID 705;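 active means growth inhibition above 25% in both replicates, a cutoff set 3 SD above the mean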); settings: OD615, 24 h, at 10 µM, stronger effect = higher value
How it was run: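 assay system = Saccharomyces cerevisiae strain carrying genetically modified DeaD replicative-lifespan system | medium = SC raffinose/galactose permissive medium | dosing = 10 µM single dose, 0.25% DMSO | schedule = 24 h compound exposure at 30 °C after 4 h pre-growth | measured by = OD at 615 nm | read-out basis = growth inhibition from lowered OD615 after 24 h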

[2] = S. cerevisiae growth inhibition in restrictive medium, OD615, pilot screen, restrictive growth control, yeast lifespan reduction project (AID 706;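 active means growth inhibition above a set limit, 3 SD over mean compound inhibition, in both replicates, cut at about 43% in these data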;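 further: modified DeaD lifespan yeast strain shifted to restrictive glucose medium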); settings: OD615, 48 h, at 10 µM, stronger effect = higher value
How it was run: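 Buffer or medium: CSMM-D glucose medium. Material: genetically modified Saccharomyces cerevisiae, DeaD replicative lifespan assay strain. Times: 48 h compound exposure at 30 °C. Measured by: optical density at 615 nm.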

[3] = doxorubicin toxicity protection in MRP-1 cells – H69AR cells, CellTiter-Glo, duplicate, MRP-1 activator project, pilot screen (AID 807;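 active means viability increase at or above a cutoff of the median across tested compounds plus 3 SD, cut at about 8.5% in these data, passing the limit was not always enough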;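 further: compound pretreatment 18-22 h then 72 h combined with doxorubicin; 0% = doxorubicin alone and 100% = vehicle without doxorubicin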); settings: H69AR viability with doxorubicin, CellTiter-Glo luminescence; at 10 µM; stronger effect = higher value
[4] = viability of HCT116 without oncogenic beta-catenin – human colon tumor cells, pilot screen (AID 823;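 active means cell viability at or below a set limit in both duplicate runs, the limit being the all-compound median minus 4 SD, cut at about 23% in these data, passing the limit was not always enough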;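 further: 0% = wells killed by 20 µM Hyamine and 100% = untreated DMSO cell wells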); settings: HCT116 beta-catenin knockout viability, CellTiter-Glo, 60 h; at 10 µM; stronger effect = lower value
[5] = viability of PTEN-null HCT116 cells – cell-based, HCT116 clonal line, CellTiter-Glo, pilot screen (AID 824;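 active means viability at or below 27.92% in each of two runs, the all-compound median minus 4 SD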;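 further: 0% = 20 µM Hyamine control and 100% = vehicle cell control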); settings: HCT116 PTEN-deleted viability, 60 h, at 10 µM, stronger effect = lower value
[6] = RAM pathway blockade in budding yeast – dse1pr::URA3 reporter, 5-FOA selection, pilot screen (AID 869;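 active means inhibition over a set limit, the all-compound mean plus 3 SD, in both replicate runs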;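 further: 0% = DMSO wells with no growth and 100% = 10 µM 1-NA-PP1 with full growth; RAM network block rescues cells from 5-FOA so hits raise OD615 growth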); settings: S. cerevisiae dse1pr::URA3 5-FOA growth, OD615, 2 d; at 10 µM; stronger effect = higher value; strain carries analog-sensitive mutant Cbk1 kinase
[7] = RAM signaling pathway blockade in yeast – S. cerevisiae, Pdr1DBD-CYC8 efflux-inhibited sensitized strain, primary screen (AID 1298);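 further: 0% = DMSO untreated cells without growth and 100% = 10 µM 1-NA-PP1 full growth; higher means more yeast growth rescued from 5-FOA killing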; settings: S. cerevisiae cbk1-as DSE1-URA3 strain, 5-FOA growth OD615, 2 d; at 50 µM; stronger effect = higher value

CCOC(=O)C1=C(C)NC(=O)NC1c1ccc(C)o1 (stereo not drawn)
inactive: growth inhibition [1] 8.61% | growth inhibition [2] 7.96% | viability increase [3] -1.92% | viability [4] 105% | viability [5] 100% | inhibition [6] 0.345% | RAM network inhibition [7] 2.74%

O=C1Nc2ccccc2C(O)(C(=O)NCc2ccco2)N1c1ccccc1 (stereo not drawn)
inactive: growth inhibition [1] -5.44% | growth inhibition [2] 1.25% | viability increase [3] -1.5% | viability [4] 108% | viability [5] 98.7% | inhibition [6] 0.96% | RAM network inhibition [7] 1.15%

CCn1c(SCC(=O)Nc2ccccc2C(=O)OC)nc2c1c(=O)n(C)c(=O)n2C
inactive: growth inhibition [1] -6.03% | growth inhibition [2] -4.93% | viability increase [3] -3.55% | viability [4] 92% | viability [5] 86.6% | inhibition [6] 3.68% | RAM network inhibition [7] 5.2%

CCOC1OC2C(CO)OC(n3cnc4c(N)ncnc43)C2O1 (stereo not drawn)
inactive: growth inhibition [1] 6.12% | growth inhibition [2] 10.6% | viability increase [3] 0.13% | viability [4] 95.1% | viability [5] 96.6% | inhibition [6] 1.5% | RAM network inhibition [7] 1.28%

Cc1ccccc1-n1c(Cn2c(=O)sc3ccccc32)nnc1SCC(=O)NCC1CCCO1 (stereo not drawn)
inactive: growth inhibition [1] -3.68% | growth inhibition [2] -12.2% | viability increase [3] 0% | viability [4] 100% | viability [5] 97.9% | inhibition [6] 0.82% | RAM network inhibition [7] 3.19%

C=CCNC(=O)C1CCN(S(=O)(=O)c2ccc(Br)cc2)CC1
inactive: growth inhibition [1] -8.89% | growth inhibition [2] -18% | viability increase [3] -2.46% | viability [4] 48.1% | viability [5] 48.1% | inhibition [6] 0.52% | RAM network inhibition [7] 1.76%

O=C1C2CCCN2C(c2ccc(F)c(F)c2)N1c1cccc(Cl)c1 (stereo not drawn)
inactive: growth inhibition [1] 3.17% | growth inhibition [2] -1.67% | viability increase [3] -0.86% | viability [4] 101% | viability [5] 100% | inhibition [6] 0.745% | RAM network inhibition [7] 5.42%

Cc1cc(C(=O)Nc2ccc3c(c2)OCCO3)co1
inactive: growth inhibition [1] -4.03% | growth inhibition [2] 5.26% | viability increase [3] -0.16% | viability [4] 96.7% | viability [5] 92.1% | inhibition [6] 0.06% | RAM network inhibition [7] -0.41%

O=C(Nc1ccc2c(c1)OCO2)c1cc(C2CC2)on1
inactive: growth inhibition [1] -12.5% | growth inhibition [2] -18% | viability increase [3] -3.41% | viability [4] 84.9% | viability [5] 88.8% | inhibition [6] 1% | RAM network inhibition [7] 3.09%

COc1ccc(CN2CCNC(=O)C2CC(=O)O)c(OC)c1 (stereo not drawn)
inactive: growth inhibition [1] -18.7% | growth inhibition [2] -24% | viability increase [3] -2.1% | viability [4] 105% | viability [5] 93.1% | inhibition [6] 2.47% | RAM network inhibition [7] 1.42%

O=C(COC(=O)c1cccs1)Nc1ccccc1
inactive: growth inhibition [1] -5.3% | growth inhibition [2] 0.975% | viability increase [3] -0.14% | viability [4] 96.7% | viability [5] 97.1% | inhibition [6] 1.56% | RAM network inhibition [7] 0.11%

Cn1c(C(=O)NCCCN2CCCC2=O)cc2c(=O)n(C)c3ccccc3c21
inactive: growth inhibition [1] -6.28% | growth inhibition [2] -1.63% | viability increase [3] -4.16% | viability [4] 108% | viability [5] 94.4% | inhibition [6] 1.69% | RAM network inhibition [7] 0.06%

Cc1ccc(Cl)cc1N1CCN(C(=O)C2CCN(c3nnc(-n4cccc4)s3)CC2)CC1
inactive: growth inhibition [1] -6.07% | growth inhibition [2] -7.06% | viability increase [3] 2.36% | viability [4] 64% | viability [5] 64% | inhibition [6] 4.06% | RAM network inhibition [7] 8.04%

COc1ccc(CNC(=O)c2cc(C3CC3)on2)cc1
inactive: growth inhibition [1] -3.07% | growth inhibition [2] 6.49% | viability increase [3] -1.95% | viability [4] 94.3% | viability [5] 95.5% | inhibition [6] -0.84% | RAM network inhibition [7] -2.3%

CC(=O)Nc1nnc(SCc2cccc(F)c2)s1
inactive: growth inhibition [1] -1.17% | growth inhibition [2] -1.06% | viability increase [3] -0.12% | viability [4] 108% | viability [5] 104% | inhibition [6] 1.99% | RAM network inhibition [7] 4.84%

CCOC(=O)Cn1c(=O)oc2cc(S(=O)(=O)N3CCCC(C(=O)OCC)C3)ccc21 (stereo not drawn)
inactive: growth inhibition [1] -2.33% | growth inhibition [2] -20.5% | viability increase [3] -1.74% | viability [4] 95.4% | viability [5] 90.7% | inhibition [6] 0.87% | RAM network inhibition [7] 1.99%

COc1ccc(C2C(C(=O)N3CCOCC3)CCC(=O)N2c2cc(OC)c(OC)c(OC)c2)cc1 (stereo not drawn)
inactive: growth inhibition [1] -10.2% | growth inhibition [2] -12.3% | viability increase [3] -0.09% | viability [4] 99.7% | viability [5] 102% | inhibition [6] 0.705% | RAM network inhibition [7] 1.3%

CCOC(=O)N1CCN(C(=O)CSc2nc3c([nH]c4ccccc43)c(=O)n2C)CC1
inactive: growth inhibition [1] 1.46% | growth inhibition [2] -8.89% | viability increase [3] -4.86% | viability [4] 91.1% | viability [5] 82.2% | inhibition [6] 2.34% | RAM network inhibition [7] 3.41%

Cc1cc2ccccc2n1CCNC(=O)C(C)C
inactive: growth inhibition [1] -8.34% | growth inhibition [2] -7.54% | viability increase [3] -1.99% | viability [4] 102% | viability [5] 98.7% | inhibition [6] 0.15% | RAM network inhibition [7] 2.1%

COc1ccc(Cc2nc(-c3cccs3)no2)cc1OC
inactive: growth inhibition [1] 1.64% | growth inhibition [2] 5.25% | viability increase [3] 0.92% | viability [4] 76.8% | viability [5] 80.9% | inhibition [6] 1.62% | RAM network inhibition [7] 7.4%

Cc1cc(-c2ccco2)n(CC(=O)NCCN(C)C)n1
inactive: growth inhibition [1] -3.33% | growth inhibition [2] 1.02% | viability increase [3] -0.48% | viability [4] 98.8% | viability [5] 94.5% | inhibition [6] 2.31% | RAM network inhibition [7] 0.37%

O=C(Nc1ccc(Br)cc1F)c1ccc2c(c1)N(Cc1ccccc1)C(=O)CS2=O (stereo not drawn)
inactive: growth inhibition [1] -7.48% | growth inhibition [2] 1.12% | viability increase [3] -0.49% | viability [4] 81.1% | viability [5] 67.8% | inhibition [6] 2.64% | RAM network inhibition [7] 2.84%

O=C(CCS(=O)(=O)c1cccs1)N1CCCC1
inactive: growth inhibition [1] -1.4% | growth inhibition [2] -7.61% | viability increase [3] -1.26% | viability [4] 94% | viability [5] 96.2% | inhibition [6] 2.58% | RAM network inhibition [7] 1.19%

CCOC(=O)C1C(=O)OC2(CCOC(C)(C)C2)C1C(=O)OCC (stereo not drawn)
inactive: growth inhibition [1] 1.65% | growth inhibition [2] 7.69% | viability increase [3] -0.15% | viability [4] 105% | viability [5] 100% | inhibition [6] 1.38% | RAM network inhibition [7] 0.98%
